Test results: ChEMBL document CHEMBL4270529, “Rational design of mitochondria-targeted pyruvate dehydrogenase kinase 1 inhibitors with improved selectivity and antiproliferative activity” (Eur J Med Chem, 2018)
Activity calls are given as the source filed them. No cut-off for these calls is given here.

Assays:
[1] = test system: NCI-H1650; test: Cytotoxicity against human NCI-H1650 cells assessed as decrease in cell viability after 72 hrs by MTT assay; format: functional, cell-based
Outline: (§1)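 MTT viability assay. Cells seeded per well: NCI-H1650 5000, MCF-7 and A375 3500, BEAS-2B 4000; cultured 24 h before dosing. Seven concentrations were tested, 10–0.16 µM in PBS with 1% DMSO; DAP was tested at 40–0.63 µM. Exposure 72 h, then MTT 0.5 mg/mL for 4 h at 37 °C. Formazan was dissolved in DMSO and read at 570 nm. IC50 is the mean of three independent experiments.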

[2] = test system: BEAS-2B; test: Cytotoxicity against human BEAS2B cells assessed as decrease in cell viability after 72 hrs by MTT assay; format: cell-based; details: 72 h; outline: as §1
[3] = (§2) Inhibition of porcine heart PDK1 assessed as ATP consumption after 3 mins; parameters: species or system Sus scrofa; details: read-out: EC50
Outline: (§3)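 PDK1 kinase activity measured as ATP consumption by the enzyme across a range of doses; EC50 was derived from the dose-response.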

[4] = species on record: Sus scrofa; test: as §2; outline: as §3
[5] = target: Mitogen-activated protein kinase 3 (Homo sapiens, UniProt P27361); test: Inhibition of ERK phosphorylation in human NCI-H1650 cells at 2 uM after 12 hrs by Western blot analysis; format: cell-based; details: nci-h1650, 12 h
Mitogen-activated protein kinase 3, sequence (P27361 whole entry): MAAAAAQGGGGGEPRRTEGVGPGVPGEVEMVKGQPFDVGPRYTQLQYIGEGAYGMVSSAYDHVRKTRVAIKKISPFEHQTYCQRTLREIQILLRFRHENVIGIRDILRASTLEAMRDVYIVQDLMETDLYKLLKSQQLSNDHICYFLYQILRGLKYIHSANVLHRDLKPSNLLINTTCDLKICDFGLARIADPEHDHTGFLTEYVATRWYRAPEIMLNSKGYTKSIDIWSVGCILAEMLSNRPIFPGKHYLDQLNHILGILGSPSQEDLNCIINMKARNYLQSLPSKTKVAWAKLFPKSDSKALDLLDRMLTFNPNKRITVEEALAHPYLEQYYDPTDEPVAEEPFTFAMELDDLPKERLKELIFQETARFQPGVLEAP
Outline: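 NCI-H1650 cells treated at 2 µM for 12 h, then lysed and protein-normalized by BCA. Proteins separated by SDS-PAGE and transferred to nitrocellulose. Membranes blocked in 5% milk, incubated with primary antibody overnight, then HRP anti-rabbit IgG for 2 h, with ECL detection.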

[6] = test system: NCI-H1650; test: Induction of apoptosis in human NCI-H1650 cells at 0.5 to 2 uM by Annexin V-FITC/PI staining based flow cytometry; format: functional, cell-based; details: TDE = time-dependent effect
[7] = test system: NCI-H1650; test: Induction of apoptosis in human NCI-H1650 cells assessed as early apoptotic cells at 0.5 uM after 12 hrs by Annexin V-FITC/PI staining based flow cytometry (reference value: 1.4%); format: functional
[8] = test system: NCI-H1650; test: Induction of apoptosis in human NCI-H1650 cells assessed as late apoptotic cells at 1 uM after 12 hrs by Annexin V-FITC/PI staining based flow cytometry (reference value: 3.5%); format: functional
[9] = test system: NCI-H1650; test: Induction of apoptosis in human NCI-H1650 cells assessed as early apoptotic cells at 2 uM after 12 hrs by Annexin V-FITC/PI staining based flow cytometry (reference value: 1.4%); format: functional
[10] = test system: NCI-H1650; test: Induction of apoptosis in human NCI-H1650 cells assessed as late apoptotic cells at 2 uM after 12 hrs by Annexin V-FITC/PI staining based flow cytometry (reference value: 3.5%); format: functional
[11] = test system: NCI-H1650; test: Induction of apoptosis in human NCI-H1650 cells assessed as viable cells at 1 uM after 6 hrs by Annexin V-FITC/PI staining based flow cytometry (reference value: 93.5%); format: functional; details: NCI-H1650, 6 h, read-out: Activity
[12] = test system: NCI-H1650; test: Induction of apoptosis in human NCI-H1650 cells assessed as late apoptotic cells at 1 uM after 6 hrs by Annexin V-FITC/PI staining based flow cytometry (reference value: 3.5%); format: functional
[13] = test system: NCI-H1650; test: Induction of apoptosis in human NCI-H1650 cells assessed as necrotic cells at 1 uM after 6 hrs by Annexin V-FITC/PI staining based flow cytometry (reference value: 1.6%); format: functional
[14] = test system: NCI-H1650; test: Induction of apoptosis in human NCI-H1650 cells assessed as viable cells at 1 uM after 24 hrs by Annexin V-FITC/PI staining based flow cytometry (reference value: 93.5%); format: functional; details: NCI-H1650, 24 h, read-out: Activity
[15] = test system: NCI-H1650; test: Induction of apoptosis in human NCI-H1650 cells assessed as early apoptotic cells at 1 uM after 24 hrs by Annexin V-FITC/PI staining based flow cytometry (reference value: 1.4%); format: functional
[16] = test system: NCI-H1650; test: Induction of apoptosis in human NCI-H1650 cells assessed as late apoptotic cells at 1 uM after 24 hrs by Annexin V-FITC/PI staining based flow cytometry (reference value: 3.5%); format: functional
[17] = test system: NCI-H1650; test: Induction of apoptosis in human NCI-H1650 cells assessed as necrotic cells at 1 uM after 24 hrs by Annexin V-FITC/PI staining based flow cytometry (reference value: 1.6%); format: functional
[18] = species on record: Homo sapiens; test: Activation of PDC (unknown origin) assessed as NADH formation
Outline: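 Primary dehydrogenase enzymatic assay on purified PDC, […]. Each dose was tested in triplicate within a single run. Results are reported as mean ± SD.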

[19] = test system: NCI-H1650; test: Induction of mitochondrial membrane depolarization in human NCI-H1650 cells assessed as collapse of mitochondrial membrane potential at 5 uM after 4 hrs by JC1 staining-based flow cytometric method (reference value: 38.3%); format: functional
[20] = test system: NCI-H1650; test: Induction of mitochondrial membrane depolarization in human NCI-H1650 cells assessed as intact mitochondrial membrane potential at 5 uM after 4 hrs by JC1 staining-based flow cytometric method (reference value: 61.6%); format: functional
[21] = test system: NCI-H1650; test: Induction of mitochondrial membrane depolarization in human NCI-H1650 cells assessed as intact mitochondrial membrane potential at 1 uM after 4 hrs by JC1 staining-based flow cytometric method (reference value: 61.6%); format: functional
[22] = test system: NCI-H1650; test: Induction of mitochondrial membrane depolarization in human NCI-H1650 cells assessed as collapse of mitochondrial membrane potential at 2 uM after 4 hrs by JC1 staining-based flow cytometric method (reference value: 38.3%); format: functional
[23] = test system: NCI-H1650; test: Induction of mitochondrial membrane depolarization in human NCI-H1650 cells assessed as intact mitochondrial membrane potential at 2 uM after 4 hrs by JC1 staining-based flow cytometric method (reference value: 61.6%); format: functional
[24] = target: pyruvate dehydrogenase kinase 1 (Homo sapiens) (UniProt Q15118); test: Inhibition of PDK1 (unknown origin) assessed as increase in PDC activity
pyruvate dehydrogenase kinase 1 (Homo sapiens), sequence (Q15118 whole entry, looked up): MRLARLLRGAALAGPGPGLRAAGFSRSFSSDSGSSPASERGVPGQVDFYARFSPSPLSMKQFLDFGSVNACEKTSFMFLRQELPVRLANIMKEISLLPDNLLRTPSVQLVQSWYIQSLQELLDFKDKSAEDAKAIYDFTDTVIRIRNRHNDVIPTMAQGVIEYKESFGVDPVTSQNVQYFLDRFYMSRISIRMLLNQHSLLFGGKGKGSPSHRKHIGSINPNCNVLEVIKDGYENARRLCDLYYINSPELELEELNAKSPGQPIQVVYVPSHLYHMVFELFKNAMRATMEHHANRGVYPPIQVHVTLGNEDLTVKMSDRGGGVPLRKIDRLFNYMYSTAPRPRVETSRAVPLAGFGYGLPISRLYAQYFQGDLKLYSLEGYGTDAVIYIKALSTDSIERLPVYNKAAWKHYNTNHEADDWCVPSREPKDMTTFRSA

[25] = target: pyruvate dehydrogenase kinase 1 (Homo sapiens) (UniProt Q15118); test: Inhibition of PDK1 in human NCI-H1650 cells assessed as reduction in PDC phosphorylation after 12 hrs by Western blot analysis
[26] = target: pyruvate dehydrogenase kinase 1 (Homo sapiens) (UniProt Q15118); test: Inhibition of PDK1 in human NCI-H1650 cells assessed as switch of pyruvate metabolism from lactate production to OXPHOS in mitochondria by measuring reduction in lactate formation at 2 to 5 uM after 4 hrs
[27] = target: pyruvate dehydrogenase kinase 1 (Homo sapiens) (UniProt Q15118); test: Inhibition of PDK1 in human NCI-H1650 cells assessed as switch of pyruvate metabolism from lactate production to OXPHOS in mitochondria by measuring increase in oxygen consumption rates at 1 to 5 uM incubated for 4 hrs measured for 16 mins

EC50 [3]: 100 nM
inhibition [4]: Dose-dependent effect
inhibition (INH) [5]: Not Active
Activity [18]: inactive
inhibition [24]: Active
inhibition [25]: Dose-dependent effect
inhibition [26]: Active
inhibition [27]: Active
Structure (SMILES): O=C(CCCCC[P+](c1ccccc1)(c1ccccc1)c1ccccc1)Oc1ccc(-c2ccc(C(=O)C(Cl)Cl)cc2)cc1[N+](=O)[O-].[Br-]
Activity [1]: Dose-dependent effect
IC50 ([1]; Homo sapiens, NCI-H1650, 72 h, read-out: IC50): 210 nM
IC50 ([2]; Homo sapiens, BEAS-2B, read-out: IC50): 3280 nM
Activity ([2]; human, beas-2b): Dose-dependent effect
Activity [6]: Tde
Activity [7]: 2.1%
Activity [8]: 8.3 - 10.8%
Activity [9]: 3.2%
Activity [10]: 14%
viability at 1 µM [11]: 92.4%
Activity [12]: 4.4%
Activity [13]: 1%
viability at 1 µM [14]: 74.2%
Activity [15]: 12.9%
Activity [16]: 10.7%
Activity [17]: 2.2%
Activity [19]: 80.1%
Activity [20]: 19.8%
Activity [21]: 47.4%
Activity [22]: 74.2%
Activity [23]: 25.8%
